Experimental data pooled from the literature.
Lines come from different studies, so protocols differ.
Target: Serine/threonine-protein kinase 38-like (STK38L, Homo sapiens, UniProt Q9Y2H1)

| SMILES | test | conditions | remaining binding |
| --- | --- | --- | --- |
| N#CC1(c2ccccn2)CCN(Cc2cc(C(=O)N3CCCC3)c(=O)n3ccccc23)CC1 | cell-free assay, competition with immobilised ligand | 1 µM | 90% |
| O=C(NCCCN1CCOCC1)c1ccc(Nc2ncc(Cl)c(-c3ccc(Cl)s3)n2)cc1 | binding, competition with immobilised ligand | 1 µM | 82% |
| COc1cnc(Nc2cccc(S(N)(=O)=O)c2)nc1N1CCN(c2ccccc2)C(=O)C1 | binding, competition with immobilised ligand | 1 µM | 100% |
| O=C(Nc1c[nH]nc1C(=O)NC1CCNCC1)c1cc(F)cc(F)c1 | binding, competition with immobilised ligand | 1 µM | 93% |
| CNC(=O)Nc1ccc2c(c1)[C@@]1(CC2)OC(=O)N(CC(=O)N(Cc2ccc(F)cc2)[C@@H](C)C(F)(F)F)C1=O | binding, competition with immobilised ligand | 1 µM | 67% |
| c1cncc(-c2cccc(Nc3nccc(NC4CCCCC4)n3)c2)c1 | binding, competition with immobilised ligand | 10 µM | 100% |
| CNC(=O)[C@@H]1CC[C@@H](n2c(-c3ccc4cnccc4c3)nc3ccc(C(=O)NCc4cccc(C(N)=O)c4)cc32)C1 | binding, competition with immobilised ligand | 1 µM | 100% |
| C[C@H]1CCN(c2nccc(-c3cnn4ncccc34)n2)C1 | binding | 1 µM | 83% |
| O=C(NCCCN1CCOCC1)c1ccc(Nc2nccc(-c3cc4ccccc4s3)n2)cc1 | binding, competition with immobilised ligand | 1 µM | 100% |
| CC(C)(O)c1cncc(-c2nc3ccc(F)cc3n2C2CC2)c1 | cell-free assay, competition with immobilised ligand | 1 µM | 100% |
| c1cnn2ncc(-c3ccnc(N4CCC45COC5)n3)c2c1 | binding | 1 µM | 78% |
| Cc1cc(C)c(-n2ccn3nc(-c4cccnc4)cc23)cc1NC(=O)c1cc(C#N)cc(S(F)(F)(F)(F)F)c1 | binding, competition with immobilised ligand | 0.1 µM | 98.9% |
| COc1ccnn2ncc(-c3ccnc(N(C)C)n3)c12 | binding | 1 µM | 96% |
| COc1ncc2cc3ccccc3nc2c1C#N | binding, competition with immobilised ligand | 5 µM | 87% |
| CN(C)c1nccc(-c2cnn3ncccc23)n1 | binding | 1 µM | 85% |
| O=C(c1ccc(Nc2ncc(Cl)c(-c3ccc(Cl)s3)n2)cc1)N1CCC(N2CCCC2)CC1 | binding, competition with immobilised ligand | 1 µM | 84% |
| CN(C)c1nccc(-c2cnc3ncccn23)n1 | binding | 1 µM | 100% |
| CN(C)C(=O)Cn1cc(-c2nc(C3(c4ccc(-c5cnc(N)nc5)cc4)CC3)no2)cn1 | cell-free assay, competition with immobilised ligand | 1 µM | 81% |
| N[C@@H]1CCN(c2nccc(-c3cnn4ncccc34)n2)C1 | binding | 1 µM | 100% |
| C=CC(=O)N1CCC(C(=O)NCC(=O)N2CCN(c3nc(-c4cnc(N)nc4C(F)F)nc(N4CCOCC4)n3)CC2)CC1 | binding, competition with immobilised ligand | 1 µM | 97% |
| Cc1cc(NC(=O)c2cccc(S(F)(F)(F)(F)F)c2)cc(-n2ccn3nc(-c4cccnc4)cc23)c1 | cell-free assay, competition with immobilised ligand | 1 µM | 100% |
| Cc1cnn2ncc(-c3ccnc(N(C)C)n3)c2c1 | binding | 1 µM | 100% |
